Experimental data published in ChEMBL document CHEMBL1133693, “Peptide and peptide mimetic inhibitors of antigen presentation by HLA-DR class II MHC molecules. Design, structure-activity relationships, and X-ray crystal structures” (J Med Chem, 2000).
Starred links: 1 amine or outer side, 2 acyl side, 3 side chain; linkers in the order of their positions; H or OH if unused. Non-standard residues stand in square brackets, D forms with d. Residues, ends and D or L forms follow the SMILES beside them. ξ: configuration not given here. Haic = O=C1[C@@H](N[*:1])CCc2cccc3c2N1[C@H](C(=O)[*:2])C3; X1 = O=C([C@@H]1C(c2ccccc2)CCN1[*:1])[*:2]; NMePhg = CN[C@H](C(=O)O)c1ccccc1; Tic = O=C(O)[C@@H]1Cc2ccccc2CN1; Cha = N[C@@H](CC1CCCCC1)C(=O)O; NMeL = CN[C@@H](CC(C)C)C(=O)O; ξTle = CC(C)(C)C(N)C(=O)O; NMeA = CN[C@@H](C)C(=O)O; ξNMeA = CNC(C)C(=O)O

Columns and labels:
[1] = target: Cathepsin B (Bos taurus) (UniProt P07688); experiment: Percent of original compound remaining with cathepsin B after incubation for 4 hrs was determined by HPLC
[2] = tested on: T-cell; experiment: T-cell inhibitory potency relative to the IC50 of a(Cha)AAAKTAAAAa-NH2 MHC class II DRB1*0101; format: functional, Homo sapiens
[3] = tested on: T-cell; experiment: T-cell inhibitory potency relative to the IC50 of a(Cha)AAAKTAAAAa-NH2 in MHC class II DRB1*0401; format: functional, Homo sapiens
[4] = Mean relative potency is the ratio of potencies of 'Ac-(Cha)RAMASL-NH2' and compound, to inhibit MHC class II DRB1*0101
Outline: (§1)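 Scintillation proximity competition assay. Test compounds competed against the radioligand, and bound counts were read by scintillation. Ac-(Cha)RAMASL-NH2 was run as standard competitor in every run. Potency is the ratio of standard IC50 to compound IC50.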

[5] = Mean relative potency is the ratio of potencies of 'Ac-(Cha)RAMASL-NH2' and compound, to inhibit MHC class II DRB1*0401
Outline: as §1

[6] = tested on: T-cell; experiment: T-cell inhibitory potency relative to the IC50 of a(Cha)AAAKTAAAAa-NH2 iMHC class II DRB1*0101; format: functional, Homo sapiens
[7] = Mean relative potency is the ratio of potencies of 'Ac-(Cha)RAMASL-NH2' and compound to inhibit MHC class II DRB1*0101
Outline: as §1

[8] = Mean relative potency is the ratio of potencies of 'Ac-(Cha)RAMASL-NH2' and compound to inhibit MHC class II DRB1*0401
Outline: as §1

[9] = Degradation half-time was evaluated; format: ADME
Outline: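 Each test peptide at 1.0 mg/mL in pH 6.0 phosphate buffer (88 mM KH2PO4, 12 mM Na2HPO4, 1.33 mM EDTA, 2.0 mM cysteine, internal standard) was prewarmed to 32 °C. Cathepsin B was preactivated 5 min at 37 °C and added at 0.3 U per micromole of compound. Half-time from ln(A0 − A) vs time, t1/2 = 0.693/k.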

[10] = Mean relative potency is the ratio of potencies of 'Ac-(Cha)RAMASL-NH2' and compound, to inhibit MHC class II DRB1*0404
Outline: as §1

| % remaining [1] | Mean relative potency [4] | Mean relative potency [5] | Mean relative potency [7] | Mean relative potency [8] | half-life [9] | Mean relative potency [10] | SMILES | T-cell inhibition [2] | T-cell inhibition [3] | T-cell inhibition [6] |
| --- | --- | --- | --- | --- | --- | --- | --- | --- | --- | --- |
| 116% | 0.49 | 0.22 | – | – | – | – | CSCC[C@@H](NC(=O)[C@H]1Cc2ccccc2CN1C(=O)[C@H](CCCN=C(N)N)NC(=O)[C@H](CC1CCCCC1)NC(C)=O)C(=O)N1CCC(c2ccccc2)[C@@H]1C(=O)N[C@@H](CO)C(=O)N(C)[C@@H](CC(C)C)C(N)=O (some centres not stated) | 2.5 | 2.7 | – |
| 98% | – | – | 0.84 | 0.63 | – | – | CSCC[C@@H](NC(=O)[C@H]1Cc2ccccc2CN1C(=O)[C@H](CCCN=C(N)N)NC(=O)[C@H](CC1CCCCC1)NC(C)=O)C(=O)N1CCC(c2ccccc2)[C@@H]1C(=O)N[C@@H](CO)C(=O)N(C)[C@@H](C)C(N)=O (some centres not stated) | – | 4.6 | 6.9 |
| – | – | – | – | – | 4.6 min | – | CSCC[C@H](NC(=O)[C@H](C)NC(=O)[C@H](CCCN=C(N)N)NC(=O)[C@H](CC1CCCCC1)NC(C)=O)C(=O)N[C@@H](C)C(=O)N[C@@H](CO)C(=O)N(C)[C@@H](CC(C)C)C(N)=O | – | – | – |
| – | 0 | 0 | – | – | – | 0 | CC(=O)N[C@@H](CC1CCCCC1)C(=O)N[C@@H](CCCN=C(N)N)C(=O)N[C@@H](C)C(N)=O | – | – | – |
| 99% | – | – | 0.89 | 1.05 | – | – | CSCCC(NC(=O)[C@H]1Cc2ccccc2CN1C(=O)[C@H](CCCN=C(N)N)NC(=O)[C@H](CC1CCCCC1)NC(C)=O)C(=O)N(C)[C@@H](C)C(=O)N[C@@H](CO)C(=O)N(C)[C@@H](C)C(N)=O (some centres not stated) | – | – | – |
| 43% | – | – | 1.64 | 1.27 | – | – | CSCC[C@@H](NC(=O)[C@@H](c1ccccc1)N(C)C(=O)[C@H](CCCN=C(N)N)NC(=O)[C@H](CC1CCCCC1)NC(C)=O)C(=O)N(C)[C@@H](C)C(=O)N[C@@H](CO)C(=O)N[C@H](C(N)=O)C(C)(C)C | – | – | – |
| 93% | – | – | 1.15 | 2.02 | – | – | CSCC[C@@H](NC(=O)[C@@H](c1ccccc1)N(C)C(=O)[C@H](CCCN=C(N)N)NC(=O)[C@H](CC1CCCCC1)NC(C)=O)C(=O)N[C@@H](C)C(=O)N[C@@H](CO)C(=O)N[C@H](C(N)=O)C(C)(C)C | – | – | – |
| 97% | – | – | 0.29 | 0.38 | – | – | CSCC[C@@H](NC(=O)[C@H](NC(=O)[C@H](CCCN=C(N)N)NC(=O)[C@H](CC1CCCCC1)NC(C)=O)C(C)(C)C)C(=O)N(C)[C@@H](C)C(=O)N[C@@H](CO)C(=O)N[C@H](C(N)=O)C(C)(C)C | – | – | – |
| – | 0.34 | 1.14 | – | – | – | 0.32 | CSCC[C@H](NC(=O)[C@H](C)NC(=O)[C@H](CCCN=C(N)N)NC(=O)[C@H](CC1CCCCC1)NC(C)=O)C(=O)N[C@H](C)C(=O)N[C@@H](CO)C(N)=O | – | – | – |
| – | 0.25 | 0.07 | – | – | – | 0.03 | CSCC[C@H](NC(=O)[C@H](C)NC(=O)[C@H](CCCN=C(N)N)NC(=O)[C@H](CC1CCCCC1)NC(C)=O)C(=O)N[C@H](C)C(N)=O | – | – | – |
| – | 0.05 | 0.01 | – | – | – | 0.005 | CSCC[C@H](NC(=O)[C@H](C)NC(=O)[C@H](CCCN=C(N)N)NC(=O)[C@H](CC1CCCCC1)NC(C)=O)C(N)=O (Ac-[Cha]RAM-NH2) | – | – | – |
| 0% | 1 | 1 | – | – | 3 min | 1 | CSCC[C@H](NC(=O)[C@H](C)NC(=O)[C@H](CCCN=C(N)N)NC(=O)[C@H](CC1CCCCC1)NC(C)=O)C(=O)N[C@@H](C)C(=O)N[C@@H](CO)C(=O)N[C@@H](CC(C)C)C(N)=O (Ac-[Cha]RAMASL-NH2) | – | 0 | 0.12 |
| 0% | 1.22 | 0.6 | – | – | 7.3 min | – | CSCC[C@H](NC(=O)[C@H](C)NC(=O)[C@H](CCCN=C(N)N)NC(=O)[C@H](CC1CCCCC1)NC(C)=O)C(=O)N(C)[C@@H](C)C(=O)N[C@@H](CO)C(=O)N[C@@H](CC(C)C)C(N)=O (Ac-[Cha]RAM[NMeA]SL-NH2) | – | – | – |
| 0% | – | – | – | – | 4.8 min | – | CSCC[C@H](NC(=O)[C@H](C)NC(=O)[C@H](CCCN=C(N)N)NC(=O)[C@H](CC1CCCCC1)NC(C)=O)C(=O)N(C)[C@@H](C)C(=O)N[C@@H](CO)C(=O)N(C)[C@@H](CC(C)C)C(N)=O (Ac-[Cha]RAM[NMeA]S[NMeL]-NH2) | – | – | – |
| 99% | – | – | – | – | 10700 min | – | CSCC[C@H](NC(=O)[C@H](C)N(C)C(=O)[C@H](CCCN=C(N)N)NC(=O)[C@H](CC1CCCCC1)NC(C)=O)C(=O)N(C)[C@@H](C)C(=O)N[C@@H](CO)C(=O)N(C)[C@@H](CC(C)C)C(N)=O (Ac-[Cha]R[NMeA]M[NMeA]S[NMeL]-NH2) | – | – | – |
| – | – | – | – | – | – | – | CSCC[C@H](NC(=O)[C@H](C)N(C)C(=O)[C@H](CCCN=C(N)N)NC(=O)[C@H](CC1CCCCC1)NC(C)=O)C(=O)N1CCC(c2ccccc2)[C@H]1C(=O)N[C@@H](CO)C(=O)N(C)[C@@H](C)C(N)=O (some centres not stated) (Ac-[Cha]R[NMeA]M[X1]S[NMeA]-NH2) | – | 1.2 | 3.7 |
| 106% | – | – | 0.03 | 0.18 | – | – | CC(=O)N[C@@H](CC1CCCCC1)C(=O)N[C@@H](CCCN=C(N)N)C(=O)N(C)[C@@H](C)C(=O)N[C@H]1CCc2cccc3c2N(C1=O)[C@H](C(=O)N[C@@H](CO)C(=O)N(C)[C@@H](CC(C)C)C(N)=O)C3 (Ac-[Cha]R[NMeA][Haic]S[NMeL]-NH2) | – | 2.32 | <0.04 |
| 95% | – | – | 0.01 | 0.11 | – | – | CC(=O)N[C@@H](CC1CCCCC1)C(=O)N[C@@H](CCCN=C(N)N)C(=O)N(C)[C@H](C(=O)N[C@H]1CCc2cccc3c2N(C1=O)[C@H](C(=O)N[C@@H](CO)C(=O)N(C)[C@@H](CC(C)C)C(N)=O)C3)c1ccccc1 (Ac-[Cha]R[NMePhg][Haic]S[NMeL]-NH2) | – | 1 | 0.1 |
| 141% | – | – | 0.01 | 0.37 | – | – | CC(=O)N[C@@H](CC1CCCCC1)C(=O)N[C@@H](CCCN=C(N)N)C(=O)N(C)[C@H](C(=O)N[C@H]1CCc2cccc3c2N(C1=O)[C@H](C(=O)N[C@@H](CO)C(=O)N(C)C(C)C(N)=O)C3)c1ccccc1 (some centres not stated) (Ac-[Cha]R[NMePhg][Haic]S[ξNMeA]-NH2) | – | 4.6 | <0.2 |
| 126% | – | – | 0.06 | 0.23 | – | – | CC(=O)N[C@@H](CC1CCCCC1)C(=O)N[C@@H](CCCN=C(N)N)C(=O)N(C)[C@H](C(=O)N[C@H]1CCc2cccc3c2N(C1=O)[C@H](C(=O)N[C@@H](CO)C(=O)NC(C(N)=O)C(C)(C)C)C3)c1ccccc1 (some centres not stated) (Ac-[Cha]R[NMePhg][Haic]S[ξTle]-NH2) | – | 3 | 2.3 |
| 109% | – | – | 0.12 | 0.27 | – | – | CC(=O)N[C@@H](CC1CCCCC1)C(=O)N[C@@H](CCCN=C(N)N)C(=O)N1Cc2ccccc2C[C@H]1C(=O)N[C@H]1CCc2cccc3c2N(C1=O)[C@H](C(=O)N[C@@H](CO)C(=O)N(C)[C@@H](C)C(N)=O)C3 (Ac-[Cha]R[Tic][Haic]S[NMeA]-NH2) | – | 0.7 | 0.2 |
